# Laboratory results published in ChEMBL document CHEMBL4406821, “Novel dual inhibitors targeting CDK4 and VEGFR2 synergistically suppressed cancer progression and angiogenesis” (Eur J Med Chem, 2019).
# Activity calls are given as the source filed them. The calls are words filed in the database; no cut-off is given here.
# Key:
# [1] = n-octanol/water partition coefficient, log P of the compound by shake flask method based HPLC analysis; format: physicochemical
# [2] = biological target: Vascular endothelial growth factor receptor 2 (Homo sapiens, UniProt P35968); experiment: Inhibition of VEGFR2 in HUVEC cells assessed as reduction in STAT3 phosphorylation at 20 to 40 nM incubated for 48 hrs by Western blot analysis; format: cell-based
# Summary of the method: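 HUVECs were maintained in 1640 medium with 10% FBS. They were treated with graded concentrations for 48 h, PBS-washed and lysed in RIPA buffer. Immunoblots were probed for total and phospho VEGFR2, STAT3, Akt, Erk1 and Src, each at 1:1000. β-actin served as loading control.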
# [3] = system: HeLa; experiment: Induction of cell cycle arrest in human HeLa cells assessed as accumulation in G2/M phase at 40 to 80 nM incubated for 36 hrs by propidium iodide staining based flow cytometry; format: functional
# Summary of the method: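 Cells were treated with graded concentrations for 36 h, then fixed overnight in 70% ice-cold ethanol at 4°C and resuspended in PBS. Staining used 50 µg/ml PI plus 5 µg/ml RNase at 37°C for 30 min. DNA content was analysed by FACS to give G0/G1, S and G2/M fractions.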
# [4] = Toxicity in NOD/SCID BALB/c mouse xenografted with human SiHa cells assessed as toxic effects in lungs at 40 mg/kg, po administered for 48 hrs by hematoxylin and eosin staining method; format: organism-based; details: in vivo
# [5] = AUC (0 to infinity) in Sprague-Dawley rat at 10 mg/kg, po by HPLC-MS analysis; format: ADME, organism-based; parameters: dose 10 mg/kg, time infinity, route oral; details: in vivo
# Summary of the method: (§1)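 Rats fitted with jugular vein catheters for serial blood sampling. Compound dissolved in saline with 5% (v/v) DMSO and given as a single 10 mg/kg dose iv or po after an overnight fast, n = 5 per group. Plasma isolated at once and measured by HPLC with tandem MS detection. Parameters derived by noncompartmental fitting.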
# [6] = AUMC (0 to t) in Sprague-Dawley rat at 10 mg/kg at 10 mg/kg, po by HPLC-MS analysis; format: ADME, organism-based; details: in vivo; summary of the method: as §1
# [7] = biological target: Bone morphogenetic protein receptor type-1B (Homo sapiens) (UniProt O00238); experiment: Inhibition of recombinant human ALK6 (148 to end residues) at 1 uM using casein as substrate incubated for 40 mins in presence of [gamma-33P]-ATP by scintillation counting method relative to control
# Summary of the method: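 Kinase panel profiling at 1 μM performed by Eurofins KinaseProfiler; percent inhibition reported as mean of two independent experiments.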
# [8] = biological target: Ephrin type-B receptor 4 (Homo sapiens) (UniProt P54760); experiment: Inhibition of recombinant human EPhB4 (561 to end residues) at 1 uM using poly (Glu, Tyr) 4:1 as substrate incubated for 40 mins in presence of [gamma-33P]-ATP by scintillation counting method relative to control
# [9] = biological target: Rhodopsin kinase GRK1 (Homo sapiens) (UniProt Q15835); experiment: Inhibition of recombinant human full length GRK1 at 1 uM using KKKKERLLDDRHDSGLDSMKDEE as substrate incubated for 40 mins in presence of [gamma-33P]-ATP by scintillation counting method relative to control
# [10] = biological target: Inhibitor of nuclear factor kappa-B kinase subunit alpha (Homo sapiens) (UniProt O15111); experiment: Inhibition of recombinant human full length IKKalpha at 1 uM using peptide as substrate incubated for 40 mins in presence of [gamma-33P]-ATP by scintillation counting method relative to control
# Summary of the method: (§2)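 Tested at a single 1 uM in an outsourced commercial kinase-profiling panel, read as percent inhibition. Each value is the mean of two independent experiments.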
# [11] = biological target: Tyrosine-protein kinase Lyn (Homo sapiens) (UniProt P07948); experiment: Inhibition of recombinant human full length LYN at 1 uM using poly(Glu, Tyr) 4:1 as substrate incubated for 40 mins in presence of [gamma-33P]-ATP by scintillation counting method relative to control
# [12] = system: Hepatocyte growth factor receptor (Homo sapiens), P08581 [D1246H]; experiment: Inhibition of recombinant human Met D1246H mutant (974 to end residues) at 1 uM using KKKGQEEEYVFIE as substrate incubated for 40 mins in presence of [gamma-33P]-ATP by scintillation counting method relative to control
# [13] = biological target: Ribosomal protein S6 kinase alpha-4 (Homo sapiens) (UniProt O75676); experiment: Inhibition of recombinant human MSK2 (2 to end residues) at 1 uM using GRPRTSSFAEGKK as substrate incubated for 40 mins in presence of [gamma-33P]-ATP by scintillation counting method relative to control
# [14] = system: Platelet-derived growth factor receptor alpha (Homo sapiens), P16234 [V561D]; experiment: Inhibition of recombinant human PDGFRalpha V561D mutant (550 to end residues) at 1 uM using GGMEDIYFEFMGGKKK as substrate incubated for 40 mins in presence of [gamma-33P]-ATP by scintillation counting method relative to control; summary of the method: as §2
# [15] = biological target: Receptor-interacting serine/threonine-protein kinase 1 (Homo sapiens) (UniProt Q13546); experiment: Inhibition of recombinant human RIPK1 (8 to 322 residues) at 1 uM using myelin basic protein as substrate incubated for 40 mins in presence of [gamma-33P]-ATP by scintillation counting method relative to control
# [16] = biological target: Serine/threonine-protein kinase SBK1 (Homo sapiens) (UniProt Q52WX2); experiment: Inhibition of recombinant human full length SBK1 at 1 uM using KKLRRTLSVA as substrate incubated for 40 mins in presence of [gamma-33P]-ATP by scintillation counting method relative to control
# [17] = biological target: Mitogen-activated protein kinase kinase kinase 7 (Homo sapiens) (UniProt O43318); experiment: Inhibition of recombinant human TAK1 (1 to 303 residues) at 1 uM using casein as substrate incubated for 40 mins in presence of [gamma-33P]-ATP by scintillation counting method relative to control
# [18] = biological target: Wee1-like protein kinase (Homo sapiens) (UniProt P30291); experiment: Inhibition of recombinant human WEE1 (214 to end residues) at 1 uM using LSNLYHQGKFLQTFCGSPLYRRR as substrate incubated for 40 mins in presence of [gamma-33P]-ATP by scintillation counting method relative to control
# [19] = biological target: Serine/threonine-protein kinase WNK2 (Homo sapiens) (UniProt Q9Y3S1); experiment: Inhibition of recombinant human WNK2 (166 to 489 residues) at 1 uM using myelin basic protein as substrate incubated for 40 mins in presence of [gamma-33P]-ATP by scintillation counting method relative to control
# [20] = biological target: Platelet-derived growth factor receptor beta (Homo sapiens) (UniProt P09619); experiment: Inhibition of recombinant human PDGFRbeta (557 to end residues) at 1 uM using poly(Glu, Tyr) 4:1 as substrate incubated for 40 mins in presence of [gamma-33P]-ATP by scintillation counting method relative to control
# [21] = system: HeLa; experiment: Induction of apoptosis in human HeLa cells at 40 nM incubated for 48 hrs by annexin V FITC and propidium iodide staining based flow cytometry; format: functional, cell-based
# Summary of the method: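 Cells were treated for 48 h, stained with FITC Annexin V and PI, and analyzed by flow cytometry to count early and late apoptotic cells.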
# Bone morphogenetic protein receptor type-1B (Homo sapiens), sequence (O00238 whole entry): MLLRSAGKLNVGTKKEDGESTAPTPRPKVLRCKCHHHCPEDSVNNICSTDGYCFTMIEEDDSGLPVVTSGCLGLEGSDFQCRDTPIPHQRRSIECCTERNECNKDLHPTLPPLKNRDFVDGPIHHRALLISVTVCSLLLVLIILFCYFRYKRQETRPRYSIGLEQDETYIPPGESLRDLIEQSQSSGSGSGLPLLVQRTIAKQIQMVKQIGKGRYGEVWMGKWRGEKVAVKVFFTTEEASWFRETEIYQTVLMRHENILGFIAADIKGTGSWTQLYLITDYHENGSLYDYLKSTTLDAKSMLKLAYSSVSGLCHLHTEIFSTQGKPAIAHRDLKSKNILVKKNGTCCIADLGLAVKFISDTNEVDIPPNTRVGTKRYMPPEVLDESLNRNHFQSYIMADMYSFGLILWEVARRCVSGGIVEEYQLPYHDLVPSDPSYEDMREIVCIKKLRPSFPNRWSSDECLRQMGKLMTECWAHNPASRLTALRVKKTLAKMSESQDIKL
# Platelet-derived growth factor receptor beta (Homo sapiens), sequence (P09619 whole entry): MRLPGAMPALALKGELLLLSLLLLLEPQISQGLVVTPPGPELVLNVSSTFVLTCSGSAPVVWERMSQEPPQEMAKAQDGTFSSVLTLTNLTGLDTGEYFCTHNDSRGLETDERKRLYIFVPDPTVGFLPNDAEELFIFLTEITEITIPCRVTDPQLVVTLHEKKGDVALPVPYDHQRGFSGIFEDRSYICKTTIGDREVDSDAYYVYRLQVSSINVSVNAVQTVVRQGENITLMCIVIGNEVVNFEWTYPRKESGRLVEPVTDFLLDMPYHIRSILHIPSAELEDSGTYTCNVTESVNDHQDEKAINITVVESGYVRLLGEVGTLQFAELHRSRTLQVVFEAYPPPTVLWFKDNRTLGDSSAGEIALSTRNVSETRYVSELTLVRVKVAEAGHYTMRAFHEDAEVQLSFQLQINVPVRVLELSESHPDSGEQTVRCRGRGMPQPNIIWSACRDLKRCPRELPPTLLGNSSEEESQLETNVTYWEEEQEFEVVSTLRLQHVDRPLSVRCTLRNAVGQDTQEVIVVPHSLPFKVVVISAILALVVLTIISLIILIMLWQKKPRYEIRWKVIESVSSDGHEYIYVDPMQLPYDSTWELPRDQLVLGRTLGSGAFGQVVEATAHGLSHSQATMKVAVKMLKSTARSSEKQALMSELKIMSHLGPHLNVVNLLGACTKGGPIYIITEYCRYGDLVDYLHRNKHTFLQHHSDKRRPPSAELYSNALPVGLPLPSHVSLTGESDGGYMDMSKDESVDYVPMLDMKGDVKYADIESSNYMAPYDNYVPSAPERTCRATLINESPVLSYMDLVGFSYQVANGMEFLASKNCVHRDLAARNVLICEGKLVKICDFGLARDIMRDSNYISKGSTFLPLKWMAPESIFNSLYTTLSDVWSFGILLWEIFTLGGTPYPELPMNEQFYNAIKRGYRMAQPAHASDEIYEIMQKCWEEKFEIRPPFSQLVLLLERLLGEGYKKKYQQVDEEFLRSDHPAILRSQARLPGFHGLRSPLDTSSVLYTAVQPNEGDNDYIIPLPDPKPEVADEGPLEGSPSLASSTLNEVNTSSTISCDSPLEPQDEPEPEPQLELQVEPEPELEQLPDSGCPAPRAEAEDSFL
# Receptor-interacting serine/threonine-protein kinase 1 (Homo sapiens), sequence (Q13546 whole entry, the tested form may be a part): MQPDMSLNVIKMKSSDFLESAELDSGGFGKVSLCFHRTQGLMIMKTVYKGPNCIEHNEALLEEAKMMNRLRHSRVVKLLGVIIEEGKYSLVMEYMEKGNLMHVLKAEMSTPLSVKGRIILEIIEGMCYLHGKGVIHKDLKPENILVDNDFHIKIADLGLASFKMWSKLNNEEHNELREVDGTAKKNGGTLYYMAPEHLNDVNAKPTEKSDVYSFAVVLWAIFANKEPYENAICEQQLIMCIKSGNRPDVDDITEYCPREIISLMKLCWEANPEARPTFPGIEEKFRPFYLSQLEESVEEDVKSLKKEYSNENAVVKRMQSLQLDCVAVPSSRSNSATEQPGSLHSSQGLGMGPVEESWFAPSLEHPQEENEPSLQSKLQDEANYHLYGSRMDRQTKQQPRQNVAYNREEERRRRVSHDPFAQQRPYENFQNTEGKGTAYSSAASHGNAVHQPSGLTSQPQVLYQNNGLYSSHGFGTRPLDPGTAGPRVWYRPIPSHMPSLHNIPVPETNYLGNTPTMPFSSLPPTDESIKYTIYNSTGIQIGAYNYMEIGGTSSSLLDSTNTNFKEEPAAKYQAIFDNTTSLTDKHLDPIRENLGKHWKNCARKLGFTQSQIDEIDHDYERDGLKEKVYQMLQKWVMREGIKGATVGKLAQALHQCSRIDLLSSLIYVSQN
# Tyrosine-protein kinase Lyn (Homo sapiens), sequence (P07948 2-512 limits assumed): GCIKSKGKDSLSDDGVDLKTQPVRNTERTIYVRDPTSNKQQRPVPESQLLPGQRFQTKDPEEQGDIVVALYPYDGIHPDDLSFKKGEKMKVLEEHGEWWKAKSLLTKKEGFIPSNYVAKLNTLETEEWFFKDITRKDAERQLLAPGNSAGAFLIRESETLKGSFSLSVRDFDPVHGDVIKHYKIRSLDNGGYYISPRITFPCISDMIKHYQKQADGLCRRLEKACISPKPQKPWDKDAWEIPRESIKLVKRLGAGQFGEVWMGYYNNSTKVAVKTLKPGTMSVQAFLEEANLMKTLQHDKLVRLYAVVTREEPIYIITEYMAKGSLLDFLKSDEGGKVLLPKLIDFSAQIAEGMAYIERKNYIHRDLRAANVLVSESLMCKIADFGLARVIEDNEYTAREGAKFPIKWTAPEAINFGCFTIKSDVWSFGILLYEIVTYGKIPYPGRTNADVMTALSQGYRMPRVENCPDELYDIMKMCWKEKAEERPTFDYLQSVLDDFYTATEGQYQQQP
# Ribosomal protein S6 kinase alpha-4 (Homo sapiens), sequence (O75676 whole entry, looked up): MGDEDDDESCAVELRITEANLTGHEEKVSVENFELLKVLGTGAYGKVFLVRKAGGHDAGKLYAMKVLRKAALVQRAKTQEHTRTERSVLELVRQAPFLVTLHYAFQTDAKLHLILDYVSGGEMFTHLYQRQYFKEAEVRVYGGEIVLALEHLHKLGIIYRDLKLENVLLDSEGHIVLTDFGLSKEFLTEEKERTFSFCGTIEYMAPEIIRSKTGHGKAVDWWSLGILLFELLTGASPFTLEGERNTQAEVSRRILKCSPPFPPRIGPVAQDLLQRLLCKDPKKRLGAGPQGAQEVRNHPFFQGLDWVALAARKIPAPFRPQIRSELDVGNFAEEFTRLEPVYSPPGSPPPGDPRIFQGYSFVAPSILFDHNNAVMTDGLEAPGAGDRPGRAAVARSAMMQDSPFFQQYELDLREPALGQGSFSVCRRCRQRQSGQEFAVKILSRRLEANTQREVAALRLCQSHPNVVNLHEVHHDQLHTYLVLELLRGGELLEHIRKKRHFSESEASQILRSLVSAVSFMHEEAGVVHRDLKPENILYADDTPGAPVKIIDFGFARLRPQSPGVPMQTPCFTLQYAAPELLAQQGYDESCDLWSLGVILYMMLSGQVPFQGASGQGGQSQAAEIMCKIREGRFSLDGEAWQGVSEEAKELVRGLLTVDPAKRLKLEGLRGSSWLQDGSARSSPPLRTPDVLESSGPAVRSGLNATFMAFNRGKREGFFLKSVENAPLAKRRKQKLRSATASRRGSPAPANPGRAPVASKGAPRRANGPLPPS
# Mitogen-activated protein kinase kinase kinase 7 (Homo sapiens), sequence (O43318 whole entry, the tested form may be a part): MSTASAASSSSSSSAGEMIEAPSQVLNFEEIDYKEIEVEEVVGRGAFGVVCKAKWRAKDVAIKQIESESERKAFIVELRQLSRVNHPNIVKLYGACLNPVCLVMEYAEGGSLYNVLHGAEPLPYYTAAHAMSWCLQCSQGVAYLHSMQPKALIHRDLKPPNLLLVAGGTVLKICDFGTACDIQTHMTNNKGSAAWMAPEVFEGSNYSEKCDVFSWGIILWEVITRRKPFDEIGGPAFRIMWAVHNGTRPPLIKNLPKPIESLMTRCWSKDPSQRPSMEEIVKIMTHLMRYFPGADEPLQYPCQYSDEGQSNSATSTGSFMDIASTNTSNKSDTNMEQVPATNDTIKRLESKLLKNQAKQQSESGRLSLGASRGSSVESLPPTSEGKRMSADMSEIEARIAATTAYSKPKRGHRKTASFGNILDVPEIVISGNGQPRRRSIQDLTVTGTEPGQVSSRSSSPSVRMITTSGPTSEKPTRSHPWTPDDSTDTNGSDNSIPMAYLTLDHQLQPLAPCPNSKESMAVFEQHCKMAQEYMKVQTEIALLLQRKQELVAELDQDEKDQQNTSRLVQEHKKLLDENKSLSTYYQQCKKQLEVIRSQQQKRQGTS
# Inhibitor of nuclear factor kappa-B kinase subunit alpha (Homo sapiens), sequence (O15111 whole entry): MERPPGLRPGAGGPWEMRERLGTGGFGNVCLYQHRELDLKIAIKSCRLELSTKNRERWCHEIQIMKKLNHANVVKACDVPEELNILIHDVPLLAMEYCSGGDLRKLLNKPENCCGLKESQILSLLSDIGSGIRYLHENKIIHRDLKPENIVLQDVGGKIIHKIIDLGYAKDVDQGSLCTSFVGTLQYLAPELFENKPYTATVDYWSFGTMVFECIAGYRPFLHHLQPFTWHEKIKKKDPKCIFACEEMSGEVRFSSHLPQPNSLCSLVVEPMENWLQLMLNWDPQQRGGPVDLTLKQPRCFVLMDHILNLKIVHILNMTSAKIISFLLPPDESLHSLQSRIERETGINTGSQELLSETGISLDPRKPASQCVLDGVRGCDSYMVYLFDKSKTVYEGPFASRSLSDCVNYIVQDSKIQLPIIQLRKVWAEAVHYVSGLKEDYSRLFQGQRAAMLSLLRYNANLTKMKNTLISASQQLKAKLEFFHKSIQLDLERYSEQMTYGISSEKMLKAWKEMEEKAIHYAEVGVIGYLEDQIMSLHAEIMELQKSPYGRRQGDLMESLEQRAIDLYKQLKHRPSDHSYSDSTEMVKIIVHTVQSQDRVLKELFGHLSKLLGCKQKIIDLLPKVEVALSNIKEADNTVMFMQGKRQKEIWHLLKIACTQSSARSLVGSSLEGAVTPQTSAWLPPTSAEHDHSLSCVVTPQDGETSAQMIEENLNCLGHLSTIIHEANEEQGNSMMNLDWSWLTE
compound,measurement,setting,value
Cc1ccc(NC(=O)C2(C(=O)Nc3ccc(Nc4ncc(F)c(-c5cc(F)c6nc(C)n(C(C)C)c6c5)n4)cc3)CC2)cc1,logP,[1],2.53
same,inhibition,[2],Active
same,Activity,[3],Active
same,Activity,[4],Non-Toxic
same,AUC(0-inf),[5],6000 ng·h/mL
same,AUMCt,[6],21 mg/L.hr
same,inhibition,[7],12%
same,inhibition,[8],42%
same,inhibition,[9],8%
same,inhibition,[10],0%
same,inhibition,[11],58%
same,inhibition,[12],55%
same,inhibition,[13],78%
same,inhibition,[14],70%
same,inhibition,[15],15%
same,inhibition,[16],13%
same,inhibition,[17],7%
same,inhibition,[18],5%
same,inhibition,[19],47%
same,inhibition,[20],6%
COc1cc2nccc(Oc3ccc(NC(=O)C4(C(=O)Nc5ccc(F)cc5)CC4)cc3)c2cc1OC [CABOZANTINIB],Activity,[21],Active
